Reference: ChEMBL document CHEMBL3046818, “Photosynthesis-Inhibiting efficiency of 4-chloro-2-(chlorophenylcarbamoyl)phenyl alkylcarbamates” (Bioorg Med Chem Lett, 2011)
pIC50: −log10 of the molar value.

Key:
[1] = biological target: Photosystem II protein D1 (Spinacia oleracea) (UniProt P69560); experiment: Inhibition of photosystem II in Spinacia oleracea (spinach) chloroplasts assessed as restoration of photosynthetic electron transport relative to control in presence of DPC; set-up: scale not given: the % may be the effect or the level left
In short: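 Spinach chloroplasts were first treated with the carbamate, then given the artificial PS 2 donor 1,5-diphenylcarbazide (DPC). PET activity was then measured and expressed as % of the untreated control.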

[2] = Lipophilicity, log K of the compound; format: physicochemical; conditions: RP-HPLC capacity factor, C18 column, methanol mobile phase
In short: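 Lipophilicity measured by RP-HPLC as capacity factor k, reported as log k.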

[3] = Chemical stability of the compound in aqueous buffer solutions at acidic pH by HPLC analysis; format: physicochemical
[4] = Half life in aqueous buffer solutions at pH 7.4 by HPLC analysis; format: ADME; conditions: aqueous buffer solution
[5] = biological target: Photosystem II protein D1 (Spinacia oleracea, UniProt P69560); experiment: Inhibition of photosystem II in Spinacia oleracea (spinach) chloroplasts assessed as reduction of photosynthetic electron transport
In short: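 PET in spinach chloroplasts read spectrophotometrically as DCPIP photoreduction in a chloroplast suspension at pH 7.2. Read within 2 min after adding the carbamate solution in DMSO. IC50 is the molar concentration giving a 50% decrease in activity relative to the untreated control.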

[6] = Half life in aqueous buffer solutions at pH 7 by HPLC analysis; format: ADME; conditions: aqueous buffer solution

| Compound | Activity [1] [%] | log K [2] | Stability [3] | half-life [4] [h] | pIC50 [5] | half-life [6] [h] |
| --- | --- | --- | --- | --- | --- | --- |
| CCCCCCCNC(=O)Oc1ccc(Cl)cc1C(=O)Nc1cccc(Cl)c1 | 94 | 0.7772 | Stable | 43 | 5.31 | 64 |
| CCCCCCCCCCNC(=O)Oc1ccc(Cl)cc1C(=O)Nc1ccc(Cl)c(Cl)c1 |  | 1.0894 | Stable | 43 |  | 64 |
| CCCCCCNC(=O)Oc1ccc(Cl)cc1C(=O)Nc1ccc(Cl)cc1 |  | 0.7859 | Stable | 43 | 5.20 | 64 |
| CN(C)C(=O)Nc1ccc(Cl)c(Cl)c1 [DCMU] |  | 0.47 |  |  | 5.72 |  |
| CCCCCNC(=O)Oc1ccc(Cl)cc1C(=O)Nc1ccc(Cl)c(Cl)c1 |  | 1.0601 | Stable | 43 | 4.00 | 64 |
| CCCCCCCCCCNC(=O)Oc1ccc(Cl)cc1C(=O)Nc1ccc(Cl)cc1 |  | 0.7942 | Stable | 43 | 5.08 | 64 |
| CCCCCNC(=O)Oc1ccc(Cl)cc1C(=O)Nc1ccc(Cl)cc1 |  | 0.7838 | Stable | 43 | 5.20 | 64 |
| CCCCCCCCCNC(=O)Oc1ccc(Cl)cc1C(=O)Nc1ccc(Cl)cc1 |  | 0.7919 | Stable | 43 | 5.10 | 64 |
| CCCCCCCCCCCNC(=O)Oc1ccc(Cl)cc1C(=O)Nc1cccc(Cl)c1 |  | 0.7902 | Stable | 43 | 4.74 | 64 |
| CCNC(=O)Oc1ccc(Cl)cc1C(=O)Nc1ccc(Cl)cc1 | 94 | 0.7695 | Stable | 43 | 5.01 | 64 |
| CCCCCCCCCNC(=O)Oc1ccc(Cl)cc1C(=O)Nc1ccc(Cl)c(Cl)c1 |  | 1.088 | Stable | 43 | 3.30 | 64 |
| CCCCNC(=O)Oc1ccc(Cl)cc1C(=O)Nc1cccc(Cl)c1 |  | 0.7611 | Stable | 43 | 4.87 | 64 |
| CCCCCCCCCCCNC(=O)Oc1ccc(Cl)cc1C(=O)Nc1ccc(Cl)c(Cl)c1 |  | 1.0903 | Stable | 43 |  | 64 |
| CCNC(=O)Oc1ccc(Cl)cc1C(=O)Nc1cccc(Cl)c1 |  | 0.7523 | Stable | 43 | 4.81 | 64 |
| CCCCCCCNC(=O)Oc1ccc(Cl)cc1C(=O)Nc1ccc(Cl)c(Cl)c1 |  | 1.0667 | Stable | 43 | 3.77 | 64 |
| CCCCCCCCNC(=O)Oc1ccc(Cl)cc1C(=O)Nc1cccc(Cl)c1 |  | 0.7831 | Stable | 43 | 5.00 | 64 |
| CCCCCNC(=O)Oc1ccc(Cl)cc1C(=O)Nc1cccc(Cl)c1 |  | 0.7732 | Stable | 43 | 5.27 | 64 |
| CCCCCCCNC(=O)Oc1ccc(Cl)cc1C(=O)Nc1ccc(Cl)cc1 |  | 0.7872 | Stable | 43 | 5.15 | 64 |
| CCNC(=O)Oc1ccc(Cl)cc1C(=O)Nc1ccc(Cl)c(Cl)c1 |  | 1.0234 | Stable | 43 | 4.08 | 64 |
| CCCCCCCCNC(=O)Oc1ccc(Cl)cc1C(=O)Nc1ccc(Cl)cc1 |  | 0.7899 | Stable | 43 | 5.13 | 64 |
| CCCCCCNC(=O)Oc1ccc(Cl)cc1C(=O)Nc1ccc(Cl)c(Cl)c1 |  | 1.0611 | Stable |  | 3.84 |  |
| CCCCCCCCCCCNC(=O)Oc1ccc(Cl)cc1C(=O)Nc1ccc(Cl)cc1 |  | 0.7947 | Stable | 43 | 4.98 | 64 |
| CCCCCCCCCCNC(=O)Oc1ccc(Cl)cc1C(=O)Nc1cccc(Cl)c1 |  | 0.7873 | Stable | 43 | 4.80 | 64 |
| CCCCCCNC(=O)Oc1ccc(Cl)cc1C(=O)Nc1cccc(Cl)c1 |  | 0.7758 | Stable | 43 | 5.28 | 64 |
| CCCCCCCCCNC(=O)Oc1ccc(Cl)cc1C(=O)Nc1cccc(Cl)c1 |  | 0.7837 | Stable | 43 | 4.81 | 64 |
| CCCCCCCCNC(=O)Oc1ccc(Cl)cc1C(=O)Nc1ccc(Cl)c(Cl)c1 |  | 1.0845 | Stable | 43 | 3.36 | 64 |
